Test results as given in ChEMBL document CHEMBL1125881, “Synthesis and hypocholesterolemic activity of 6,7-dihydro-4H-pyrazolo[1,5-a]pyrrolo[3,4-d]pyrimidine-5,8-diones, novel inhibitors of acylCoA:cholesterol O-acyltransferase” (J Med Chem, 1991).
Where “and” joins values, the source holds several entries; their conditions need not be identical. Equal entries are not always repeated.

Assays:
Rattus norvegicus [1] = species on record: Rattus norvegicus; test: (§1) Percent control of serum cholesterol in cholesterol; format: functional; parameters: concentration or dose not given beside the values
Summary of the method: (§2)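 Male Sprague-Dawley rats (100–110 g), groups of 10, fed synthetic diet with 1% cholesterol; compound mixed into diet to give the stated daily dose (mg/kg) for 7 days. Serum from jugular bleed under anesthesia; VLDL+LDL separated from HDL by PEG-8000 precipitation in glycine buffer pH 9; values expressed as % of cholesterol-fed control; one-way design, LSD comparison.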

Rattus norvegicus [2] = species on record: Rattus norvegicus; test: as §1; format: functional; parameters: concentration or dose not given beside the values; summary of the method: as §2; remark: listed apart in the source
Rattus norvegicus [3] = species on record: Rattus norvegicus; test: as §1; format: functional; parameters: concentration or dose not given beside the values; summary of the method: as §2; remark: listed apart in the source
[4] = target: T1, Sterol O-acyltransferase 1 (Rattus norvegicus, UniProt O70536); test: In vitro inhibition of Fu5AH acyl coenzyme A:cholesterol acyltransferase.
T1 sequence (O70536 whole entry): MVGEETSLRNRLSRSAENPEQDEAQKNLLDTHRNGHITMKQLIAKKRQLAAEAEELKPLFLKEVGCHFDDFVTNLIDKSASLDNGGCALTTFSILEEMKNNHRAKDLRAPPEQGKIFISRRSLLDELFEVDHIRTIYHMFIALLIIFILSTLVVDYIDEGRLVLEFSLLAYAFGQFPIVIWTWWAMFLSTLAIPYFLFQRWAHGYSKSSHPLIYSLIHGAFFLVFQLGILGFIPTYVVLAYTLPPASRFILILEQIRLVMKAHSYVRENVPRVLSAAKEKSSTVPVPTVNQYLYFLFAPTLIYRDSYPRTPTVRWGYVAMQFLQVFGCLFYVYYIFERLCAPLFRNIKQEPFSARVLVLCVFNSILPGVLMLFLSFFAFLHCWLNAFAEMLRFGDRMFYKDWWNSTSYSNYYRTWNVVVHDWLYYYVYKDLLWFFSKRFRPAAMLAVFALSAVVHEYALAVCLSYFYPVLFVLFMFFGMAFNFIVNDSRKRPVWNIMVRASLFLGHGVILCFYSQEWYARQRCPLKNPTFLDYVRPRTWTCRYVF

[5] = target: T2, Sterol O-acyltransferase 1 (Rattus norvegicus) (UniProt O70536); test: Inhibition of Fu5AH Acyl coenzyme A:cholesterol acyltransferase at the concentration of 10 ug/mL
T2 sequence (whole entry): T1 sequence (O70536 whole entry)

Rattus norvegicus [6] = species on record: Rattus norvegicus; test: (§3) The compound was tested for % control of serum cholesterol in cholesterol; format: functional; summary of the method: as §2
Rattus norvegicus [7] = species on record: Rattus norvegicus; test: as §3; format: functional; summary of the method: as §2; remark: listed apart in the source
Rattus norvegicus [8] = species on record: Rattus norvegicus; test: as §3; format: functional; summary of the method: as §2; remark: listed apart in the source
Rattus norvegicus [9] = species on record: Rattus norvegicus; test: as §3; format: functional; summary of the method: as §2; remark: listed apart in the source
Rattus norvegicus [10] = species on record: Rattus norvegicus; test: as §3; format: functional; summary of the method: as §2; remark: listed apart in the source

O=C(Cn1c2c(c(=O)n3nc(-c4ccccc4)cc13)CN(C1CC3CCC1C3)C2=O)c1ccccc1 (stereo not given)
Control (Rattus norvegicus [1]): 63%
Control (Rattus norvegicus [2]): 90%
Control (Rattus norvegicus [3]): 75%
IC50 [4]: 4.39 µM
inhibition [5]: 83%

CC(C)CC(C)N1Cc2c(n(CC(=O)c3ccccc3)c3cc(-c4ccccc4)nn3c2=O)C1=O (stereo not given)
Control (Rattus norvegicus [1]): 57%
Control (Rattus norvegicus [2]): 89%
Control (Rattus norvegicus [3]): 72%
IC50 [4]: 6.4 µM
inhibition [5]: 85%

O=C1c2c(c(=O)n3nc(-c4ccccc4)cc3n2CC2CCCCC2)CN1C1CCCCC1
Control (Rattus norvegicus [1]): 144%
Control (Rattus norvegicus [2]): 80%
Control (Rattus norvegicus [3]): 111%
IC50 [4]: 8.77 µM
inhibition [5]: 97%

C=CCOc1ccc(-c2cc3n(Cc4ccccc4)c4c(c(=O)n3n2)CN(C2CCCCC2)C4=O)cc1
Control (Rattus norvegicus [1]): 98%
Control (Rattus norvegicus [2]): 95%
Control (Rattus norvegicus [3]): 94%
IC50 [4]: 11.5 µM
inhibition [5]: 65%

CCCCCCN1Cc2c(n(CC(=O)c3ccccc3)c3cc(-c4ccccc4)nn3c2=O)C1=O
Control (Rattus norvegicus [1]): 86%
Control (Rattus norvegicus [2]): 98%
Control (Rattus norvegicus [3]): 89%
inhibition [5]: 75%

CN1Cc2c(n(Cc3ccccc3)c3cc(-c4ccccc4)nn3c2=O)C1=O
inhibition [5]: 8%

COC(=O)c1ccc(C(=O)Cn2c3c(c(=O)n4nc(-c5ccccc5)cc24)CN(C2CCCCC2)C3=O)cc1
Control (Rattus norvegicus [1]): 116%
Control (Rattus norvegicus [2]): 99%
Control (Rattus norvegicus [3]): 107%
inhibition [5]: 1%

O=C1c2c(c(=O)n3nc(-c4ccccc4)cc3n2CS(=O)(=O)c2ccccc2)CN1C1CCCCC1
inhibition [5]: 31%

CCOC(=O)CCCn1c2c(c(=O)n3nc(-c4ccccc4)cc13)CN(C1CCCCC1)C2=O
inhibition [5]: 28%

O=C1c2c(c(=O)n3nc(-c4ccccc4)cc3n2C/C=C/c2ccccc2)CN1C1CCCCC1
IC50 [4]: 15.5 µM
inhibition [5]: 75%

O=C1c2c(c(=O)n3nc(C4CCCCC4)cc3n2Cc2ccccc2)CN1C1CCCCC1
Control (Rattus norvegicus [1]): 106%
Control (Rattus norvegicus [2]): 111%
Control (Rattus norvegicus [3]): 109%
inhibition [5]: 12%

CC(C(=O)c1ccccc1)n1c2c(c(=O)n3nc(-c4ccccc4)cc13)CN(C1CCCCC1)C2=O (stereo not given)
inhibition [5]: 55%

CCCCCCCCCCCCCCCCOc1ccc(C(=O)Cn2c3c(c(=O)n4nc(-c5ccccc5)cc24)CN(C2CCCCC2)C3=O)cc1
inhibition [5]: 2%

O=C1c2c(c(=O)n3nc(-c4ccccc4)cc3n2CC(O)c2ccccc2)CN1C1CCCCC1 (stereo not given)
inhibition [5]: 66%

O=C(Cn1c2c(c(=O)n3nc(-c4ccccc4)cc13)CN(Cc1ccccc1)C2=O)c1ccccc1
Control (Rattus norvegicus [1]): 101%
Control (Rattus norvegicus [2]): 100%
Control (Rattus norvegicus [3]): 100%
IC50 [4]: 5.48 µM
inhibition [5]: 70%

O=C(Cn1c2c(c(=O)n3nc(-c4ccccc4)cc13)CN(C1CCCCC1)C2=O)c1ccccc1
Control (Rattus norvegicus [1]): 65%
Control (Rattus norvegicus [2]): 128%
Control (Rattus norvegicus [6]): 75%
Control (Rattus norvegicus [7]): 120%
Control (Rattus norvegicus [3]): 97% and 88%
IC50 [4]: 3.64 µM
inhibition [5]: 92%
Control (Rattus norvegicus [8]): 84%
Control (Rattus norvegicus [9]): 133%
Control (Rattus norvegicus [10]): 97%

O=C1c2c(c(=O)n3nc(-c4ccccc4)cc3n2Cc2ccccc2)CN1c1ccccc1
inhibition [5]: 18%

O=C1c2c(c(=O)n3nc(-c4ccccc4)cc3n2Cc2ccccc2)CN1Cc1ccccc1
Control (Rattus norvegicus [1]): 113%
Control (Rattus norvegicus [2]): 92%
Control (Rattus norvegicus [3]): 105%
IC50 [4]: 10.5 µM
inhibition [5]: 90%

O=C1c2c(c(=O)n3nc(-c4ccc(O)cc4)cc3n2Cc2ccccc2)CN1C1CCCCC1
inhibition [5]: 33%

CCCCCCn1c2c(c(=O)n3nc(-c4ccccc4)cc13)CN(C1CCCCC1)C2=O
inhibition [5]: 48%

CCCCCCCC/C=C\CCCCCCCCN1Cc2c(n(CC(=O)c3ccccc3)c3cc(-c4ccccc4)nn3c2=O)C1=O
Control (Rattus norvegicus [1]): 69%
Control (Rattus norvegicus [2]): 86%
Control (Rattus norvegicus [3]): 76%
inhibition [5]: 1%

O=C1c2c(c(=O)n3ncc(-c4ccccc4)c3n2Cc2ccccc2)CN1C1CCCCC1
inhibition [5]: 21%

O=C(Cn1c2c(c(=O)n3nc(-c4ccccc4)cc13)CN(C1CCCCC1)C2=O)c1cccc([N+](=O)[O-])c1
Control (Rattus norvegicus [1]): 126%
Control (Rattus norvegicus [2]): 83%
Control (Rattus norvegicus [3]): 106%
IC50 [4]: 2.74 µM
inhibition [5]: 87%

O=C(Cn1c2c(c(=O)n3nc(-c4ccccc4)cc13)CN(C1CCCCCCCCCCC1)C2=O)c1ccccc1
Control (Rattus norvegicus [1]): 76%
Control (Rattus norvegicus [2]): 92%
Control (Rattus norvegicus [3]): 83%
inhibition [5]: 39%

Cn1c2c(c(=O)n3nc(-c4ccccc4)cc13)CN(C1CCCCC1)C2=O
inhibition [5]: 13%

CCOc1ccc(-c2cc3n(Cc4ccccc4)c4c(c(=O)n3n2)CN(C2CCCCC2)C4=O)cc1
Control (Rattus norvegicus [1]): 122%
Control (Rattus norvegicus [2]): 93%
Control (Rattus norvegicus [3]): 110%
inhibition [5]: 75%

O=C1c2c(c(=O)n3nc(-c4ccccc4)cc3n2Cc2ccccc2)CN1C[C@H]1CC[C@H](O)CC1
Control (Rattus norvegicus [1]): 128%
Control (Rattus norvegicus [2]): 90%
Control (Rattus norvegicus [3]): 108%
inhibition [5]: 23%

CCCCCCCCCCCCN1Cc2c(n(CC(=O)c3ccccc3)c3cc(-c4ccccc4)nn3c2=O)C1=O
Control (Rattus norvegicus [1]): 85%
Control (Rattus norvegicus [2]): 92%
Control (Rattus norvegicus [3]): 91%
inhibition [5]: 39%

O=C1c2c(c(=O)n3nc(-c4ccccc4)cc3n2Cc2ccccc2)CN1C1CCCCC1
Control (Rattus norvegicus [1]): 110%
Control (Rattus norvegicus [2]): 97%
Control (Rattus norvegicus [3]): 104%
IC50 [4]: 7.98 µM
inhibition [5]: 88%

O=C(CCCn1c2c(c(=O)n3nc(-c4ccccc4)cc13)CN(C1CCCCC1)C2=O)c1ccccc1
IC50 [4]: 13.7 µM
inhibition [5]: 78%

O=C1c2c(c(=O)n3nc(-c4ccccc4)cc3n2CSc2ccccc2)CN1C1CCCCC1
IC50 [4]: 22.9 µM
inhibition [5]: 55%

CC(C)(C)CC(C)(C)N1Cc2c(n(CC(=O)c3ccccc3)c3cc(-c4ccccc4)nn3c2=O)C1=O
Control (Rattus norvegicus [1]): 96%
Control (Rattus norvegicus [2]): 122%
Control (Rattus norvegicus [3]): 107%
IC50 [4]: 8.86 µM
inhibition [5]: 80%

COc1ccc(CN2Cc3c(n(CC(=O)c4ccccc4)c4cc(-c5ccccc5)nn4c3=O)C2=O)cc1
inhibition [5]: 10%

CC(c1ccccc1)N1Cc2c(n(CC(=O)c3ccccc3)c3cc(-c4ccccc4)nn3c2=O)C1=O (stereo not given)
Control (Rattus norvegicus [1]): 90%
Control (Rattus norvegicus [2]): 92%
Control (Rattus norvegicus [3]): 91%
inhibition [5]: 30%

COc1ccc(C(=O)Cn2c3c(c(=O)n4nc(-c5ccccc5)cc24)CN(C2CCCCC2)C3=O)cc1
inhibition [5]: 52%

O=C(Cn1c2c(c(=O)n3nc(-c4ccccc4)cc13)CN(C1CCCCC1)C2=O)c1ccc2ccccc2c1
inhibition [5]: 19%

COC(=O)Cn1c2c(c(=O)n3nc(-c4ccccc4)cc13)CN(C1CCCCC1)C2=O
Control (Rattus norvegicus [1]): 109%
Control (Rattus norvegicus [2]): 112%
Control (Rattus norvegicus [3]): 109%
inhibition [5]: 25%

O=C1c2c(c(=O)n3nccc3n2Cc2ccccc2)CN1C1CCCCC1
inhibition [5]: 25%

O=C(Cn1c2c(c(=O)n3nc(-c4ccccc4)cc13)CN(C1CCCCC1)C2=O)c1ccc(F)cc1
Control (Rattus norvegicus [1]): 95%
Control (Rattus norvegicus [2]): 101%
Control (Rattus norvegicus [3]): 98%
IC50 [4]: 5.16 µM
inhibition [5]: 88%

O=C(Cn1c2c(c(=O)n3nc(-c4ccccc4)cc13)CN(C1CCCCCCC1)C2=O)c1ccccc1
Control (Rattus norvegicus [1]): 67%
Control (Rattus norvegicus [2]): 100%
Control (Rattus norvegicus [3]): 83%
inhibition [5]: 68%
